Measured values: ChEMBL document CHEMBL2086368, “Sulfonilamidothiopyrimidone and thiopyrimidone derivatives as selective COX-2 inhibitors: synthesis, biological evaluation, and docking studies” (Eur J Med Chem, 2012)
Activity calls are given as the source filed them. The calls are words filed in the database; no cut-off is given here.

What was measured:
PBL [1] = assay: Cytotoxicity against IL2-stimulated human PBL assessed as cell death at 10 uM after 24 hrs by MTT assay; assay type: cell-based
Procedure, shortened: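 IL-2-treated human PBLs given 1, 10 or 50 (micromolar) test agent for 24 h. Viability read by MTT (0.15 mg/ml, 4 h, 37 °C) reduction to formazan, absorbance at 570 nm with 655 nm reference. DMSO served as cell-death control.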

[2] = target: T1, Prostaglandin G/H synthase 2 (Homo sapiens) (UniProt P35354); assay: Increase of COX2-mediated PGE2 production in PMA-Ion-stimulated human PBL at 10 uM after 24 hrs by ELISA
T1 sequence (whole entry): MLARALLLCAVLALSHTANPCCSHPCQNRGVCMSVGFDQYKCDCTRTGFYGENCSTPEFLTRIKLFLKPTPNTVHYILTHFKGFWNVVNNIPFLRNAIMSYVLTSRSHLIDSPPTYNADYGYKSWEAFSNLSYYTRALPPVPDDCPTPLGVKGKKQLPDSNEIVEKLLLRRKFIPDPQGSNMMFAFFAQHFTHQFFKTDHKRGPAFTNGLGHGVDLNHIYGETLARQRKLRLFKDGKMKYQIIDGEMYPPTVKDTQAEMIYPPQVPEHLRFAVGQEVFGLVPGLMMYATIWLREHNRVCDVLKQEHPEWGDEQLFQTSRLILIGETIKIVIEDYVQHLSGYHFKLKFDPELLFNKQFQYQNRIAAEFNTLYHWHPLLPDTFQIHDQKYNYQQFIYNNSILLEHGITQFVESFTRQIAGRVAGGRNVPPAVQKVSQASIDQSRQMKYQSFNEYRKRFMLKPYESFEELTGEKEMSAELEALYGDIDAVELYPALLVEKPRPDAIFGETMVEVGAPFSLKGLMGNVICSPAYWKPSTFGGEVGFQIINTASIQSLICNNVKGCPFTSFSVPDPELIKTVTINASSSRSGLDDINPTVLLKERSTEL

[3] = target: T1, Prostaglandin G/H synthase 2 (Homo sapiens); assay: Inhibition of COX2-mediated PGE2 production in PMA-Ion-stimulated human PBL at 10 uM after 24 hrs by ELISA
[4] = target: T1, Prostaglandin G/H synthase 2 (Homo sapiens); assay: Increase of COX2-mediated PGE2 production in PMA-Ion-stimulated human PBL at 10 uM after 24 hrs by ELISA relative to control
PBL [5] = assay: Inhibition of COX2 expression in PMA-Ion-stimulated human PBL at 5 uM after 20 hrs by Western blot analysis; assay type: functional, cell-based
Procedure, shortened: (§1)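 PBLs treated with PMA 15 ng/ml plus ionomycin, alone or with inhibitor, for 20 h at 37 °C; NS398 as inhibition control. Lysates quantified by BCA, resolved on 10% SDS-PAGE, semidry-blotted to PVDF, probed with rabbit anti-human COX-2 (1:500) and anti-α-tubulin loading control, ECL detection.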

PBL [6] = assay: Antiproliferative activity against human PBL assessed as incorporation of BrdU at 10 uM after 2 to 24 hrs; assay type: cell-based
Procedure, shortened: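 Human PBLs in RPMI 1640 with 10% heat-inactivated FCS, 1% penicillin/streptomycin, 2 mM L-glutamine, stimulated with PHA and 60 U/ml IL-2; exposed to test agent for 24 h at 37 °C, 5% CO2. DNA synthesis read by immunochemical detection of incorporated BrdU after partial DNA denaturation.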

[7] = target: Prostaglandin G/H synthase 2 (Ovis aries) (UniProt P79208); settings: at 5 nM
PBL [8] = assay: Inhibition of COX2 expression in PMA-Ion-stimulated human PBL at 10 uM after 20 hrs by Western blot analysis; assay type: functional, cell-based; procedure, shortened: as §1

Prostaglandin G/H synthase 2 (Ovis aries), sequence (P79208 whole entry, looked up): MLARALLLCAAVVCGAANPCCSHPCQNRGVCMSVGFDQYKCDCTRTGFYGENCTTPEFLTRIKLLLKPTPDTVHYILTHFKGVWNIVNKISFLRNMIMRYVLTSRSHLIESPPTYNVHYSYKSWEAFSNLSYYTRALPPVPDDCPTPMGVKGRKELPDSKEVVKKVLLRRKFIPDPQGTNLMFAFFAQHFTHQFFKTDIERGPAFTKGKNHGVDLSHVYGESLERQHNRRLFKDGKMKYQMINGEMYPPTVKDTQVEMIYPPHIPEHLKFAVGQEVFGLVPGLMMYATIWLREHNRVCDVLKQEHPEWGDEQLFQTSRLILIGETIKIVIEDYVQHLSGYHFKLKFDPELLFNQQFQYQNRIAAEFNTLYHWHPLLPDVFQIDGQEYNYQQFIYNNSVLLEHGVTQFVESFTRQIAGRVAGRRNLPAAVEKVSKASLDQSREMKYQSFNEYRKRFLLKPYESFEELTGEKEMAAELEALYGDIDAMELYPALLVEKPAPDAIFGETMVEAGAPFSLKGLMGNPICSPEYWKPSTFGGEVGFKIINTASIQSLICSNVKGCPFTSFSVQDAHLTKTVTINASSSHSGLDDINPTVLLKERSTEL

| SMILES | Activity (PBL [1]) | inhibition [3] | also measured |
| --- | --- | --- | --- |
| O=C1Nn2c(nc3c(sc4ccccc43)c2=O)SC1c1ccccc1 (configuration not stated) | Non-toxic |  | Activity [2]: Active |
| COc1ccc(C2=Nn3c(nc4sc(-c5ccccc5)cc4c3=O)SC2)cc1 | Non-toxic | inactive |  |
| CS(=O)(=O)Nn1c(SC2CCCCC2)nc2sc(-c3ccccc3)cc2c1=O | Non-toxic |  | fold change (FC) [4]: 2.9 |
| CS(=O)(=O)Nc1ccc([N+](=O)[O-])cc1OC1CCCCC1 |  |  | inhibition (PBL [5]): Active |
| CS(=O)(=O)Nn1c(Sc2ccccc2[N+](=O)[O-])nc2sc(-c3ccccc3)cc2c1=O | Non-toxic | 20% | Activity (PBL [6]): Non-toxic; inhibition [7]: 50%; inhibition (PBL [8]): Active |
| Cc1sc2nc(SC3CCCCC3)n(NS(C)(=O)=O)c(=O)c2c1C | Non-toxic |  | Activity [2]: Active |
| CC(Sc1nc2c(sc3ccccc32)c(=O)n1N)C(=O)O (configuration not stated) | Non-toxic |  |  |
| CS(=O)(=O)Nn1c(Sc2ccc([N+](=O)[O-])cc2[N+](=O)[O-])nc2sc3c(c2c1=O)CCCC3 | Non-toxic |  |  |
| CCc1nn2c(=O)c3cc(-c4ccccc4)sc3nc2s1 | Non-toxic |  |  |
| CS(=O)(=O)Nn1c(Sc2ccc([N+](=O)[O-])cc2)nc2sc(-c3ccccc3)cc2c1=O | Non-toxic | 20% | Activity (PBL [6]): Non-toxic; inhibition [7]: 50%; inhibition (PBL [8]): Active |
| O=c1c2sc3ccccc3c2nc2n1N=C(c1ccccc1)CS2 | Non-toxic | inactive |  |
| CS(=O)(=O)Nn1c(Sc2ccc(F)cc2F)nc2sc(-c3ccccc3)cc2c1=O | Non-toxic | > 50% | Activity (PBL [6]): Non-toxic; inhibition [7]: 50%; inhibition (PBL [8]): Active |
| CS(=O)(=O)Nn1c(Sc2ccccc2C(=O)O)nc2ccsc2c1=O | Non-toxic |  | Activity [2]: Active |
| CS(=O)(=O)Nn1c(Sc2ccccc2C(=O)O)nc2sc(-c3ccccc3)cc2c1=O | Non-toxic | 20% | Activity (PBL [6]): Non-toxic; inhibition [7]: 50%; inhibition (PBL [8]): Active |
| Nn1c(SC(C(=O)O)c2ccccc2)nc2c([nH]c3ccccc32)c1=O (configuration not stated) | Non-toxic |  |  |
